The list is not random: actives were taken first. Their share in the collection is about 3.6%.
FGF22 binding: binders of recombinant human FGF22 by thermal shift; Q9HCT0; actives 1.5% (n = 340,000); activity (Tm shift, normalised), % at 9.99 µM; AID 651658; SYPRO orange fluorescence; percent of sucrose octasulfate shift, DMSO zero;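 active = mean Tm shift, scaled 0 neutral to 100 positive control, at about 1.3% or above, every replicate too, limit read from the data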
Target sequence (Q9HCT0 whole entry, looked up): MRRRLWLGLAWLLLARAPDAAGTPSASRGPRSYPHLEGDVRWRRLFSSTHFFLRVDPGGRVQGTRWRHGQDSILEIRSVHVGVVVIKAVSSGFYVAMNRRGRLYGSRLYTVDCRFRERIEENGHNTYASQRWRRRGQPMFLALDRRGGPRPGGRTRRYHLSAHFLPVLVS
ZTA counter: blocks Epstein-Barr virus ZTA, an EBNA-1 counter-screen. inhibition, % at 11 µM. actives 0.15% (n = 320,000). P03206. ZTA-DNA binding, fluorescence polarization; in the data active = inhibition above about 33%
Target sequence (P03206 whole entry, looked up): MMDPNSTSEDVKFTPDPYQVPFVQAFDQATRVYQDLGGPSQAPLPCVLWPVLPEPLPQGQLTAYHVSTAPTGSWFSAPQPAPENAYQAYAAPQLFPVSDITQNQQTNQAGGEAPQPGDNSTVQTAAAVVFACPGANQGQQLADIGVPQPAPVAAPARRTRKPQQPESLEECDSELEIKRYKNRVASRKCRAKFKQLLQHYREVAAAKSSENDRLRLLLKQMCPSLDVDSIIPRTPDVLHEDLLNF
HCV NS3 hel inh: HCV NS3 helicase inhibition; NS3 helicase DNA unwinding, Cy5 molecular beacon fluorescence; inhibition, % at 10.9 µM; actives 0.56% (n = 290,000); AID 1800;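 active = inhibition above the mean of all tested compounds plus 3 SD, set per campaign, cut at about 35% in these data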;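 also: 0% = DMSO wells and 100% = thioflavine S control wells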
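System: HCV NS3 helicase fragment; control set: DMSO and thioflavine S; technique: Cy5 fluorescence at 0 and 60 min, beacon hairpin quenching; reagent: beacon DNA duplex substrate plus ATP; replicates: singlicate; schedule: 1 h reaction at 25 °C, ATP-initiated; medium: MOPS buffer pH 6.5 with MgCl2, DTT, Tween20, BSA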
DNA FID counter: displaces DNA intercalator in HCV helicase counter-screen. actives 0.17% (n = 290,000). DNA fluorescent intercalator displacement, fluorescence. inhibition, % at 7.9 µM; in the data active = inhibition above about 37%;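 also: 0% = vehicle and 100% = reference compound; higher means more ethidium bromide displaced from hairpin DNA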
GRIN3A LBD mod: NR3A (human) ligand-binding domain modulation; actives 2.5% (n = 340,000); NR3A LBD differential scanning fluorimetry, Tm shift; 0% = protein alone, 100% = glycine-bound protein; Tm shift relative to glycine control, % at 25 µM;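 active = melting temperature shift of at least 10% of the positive control shift, at one fixed dose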
EBNA-1 inhibitor: blocks EBNA-1 binding to DNA; AID 1950; EBNA-1 DNA binding, fluorescence polarization; inhibition, % at 14.8 µM; actives 0.34% (n = 300,000); in the data active = inhibition above about 28%
Starred values were filed as active, the others as inactive; x = not tested or not shown; ! = not active in a repeat.

SMILES	FGF22 binding	ZTA counter	HCV NS3 hel inh	DNA FID counter	GRIN3A LBD mod	EBNA-1 inhibitor
Cc1csc(Nc2ccccc2)[n+]1C	0.2	-3.2	-1.0	9.3	-0.8	-0.3
CN(CCC#N)c1ccc(/C=C(\C#N)c2ccccn2)cc1	0.0	9.2	-0.7	11.1	-3.7	6.4
O=C(C[C@H]1C=C[C@H](NS(=O)(=O)c2ccc(F)cc2)[C@@H](CO)O1)NC1CCCCC1	-0.1	x	x	x	x	x
COc1cc(/C=C2\SC(=S)N(CC(=O)NC(C)(C)C)C2=O)cc(OC)c1OC	43.5*	x	11.2	-14.2	-5.4	x
COc1ccc(S(=O)(=O)NCCc2c[nH]c3ccc(Cl)cc23)cc1	1.0	-0.5	6.2	3.0	35.0*	5.3
O=S1(=O)N=C(N/N=C/c2ccccn2)c2ccccc21	x	11.3	14.7	2.3	-0.9	3.2
CCCn1c(C)cc(C(=O)COc2ccc(-c3nnco3)cc2)c1C	43.2*	-4.0	1.1	-39.1	-2.2	-4.9
O=C(CSc1nnc2ccccn12)NNC(=O)c1ccc(Cl)cc1	0.1	12.7	1.2	-8.1	0.8	-4.2
COc1ccc(-n2c(CNC(=O)COc3ccc(Cl)cc3Cl)n[nH]c2=S)cc1	43.2*	-7.2	10.3	-29.0	-0.7	-1.8
c1ccc(N2CCN(c3ccccc3)C2c2cccnc2)cc1	x	-2.4	-7.0	2.8	10.2*	-4.8
CCC(=O)N(C)C[C@H]1Oc2cc(Br)ccc2S(=O)(=O)N([C@@H](C)CO)C[C@@H]1C	-0.2	x	x	x	x	x
C[C@@H]1CCCCO[C@H](CN(C)S(=O)(=O)c2ccc(F)cc2)[C@H](C)CN([C@@H](C)CO)C(=O)c2cc(NC(=O)Nc3ccccc3)ccc2O1	0.0	x	x	x	x	x
COc1ccccc1NC(=O)N1C[C@@H]2[C@H](c3ccccc31)[C@H](CO)N2C(=O)C1CCCC1	-0.3	x	x	x	x	x
CC1CCCCC12NC(=O)N(CC(=O)Nc1nccs1)C2=O (stereo not given)	43.1*	x	x	x	-2.4	x
O=C(COc1ccc(Cl)cc1)Nc1cc(NC(=O)COc2ccc(Cl)cc2)cc(C(=O)O)c1	0.0	11.3	17.2	-1.9	12.1*	-1.7
CC(C)CCNC(=O)COc1cccc2c1OC(C)(C)C2	43.1*	0.6	-3.5	-21.9	-1.8	-6.1
C[C@@H]1CN([C@H](C)CO)C(=O)c2cc(NC(=O)Nc3ccc(C(F)(F)F)cc3)ccc2O[C@@H](C)CCCCO[C@H]1CN(C)S(=O)(=O)c1ccccc1	0.3	x	x	x	x	x
COCCCN1C(=O)C(=O)/C(=C(/O)c2ccc(S(=O)(=O)N3CCCCC3)cc2)C1c1ccc(O)cc1 (stereo not given)	43.2*	4.1	13.8	-40.8	-1.5	16.0
CCN(C[C@H]1N[C@@](C)(C(=O)OC)[C@H]2C(=O)N(C)C(=O)[C@@H]12)C(=O)c1ccccc1	-0.1	x	x	x	-0.5	x
O=C(Nc1ccc2nc(-c3ccc(Br)o3)[nH]c2c1)c1cccs1	x	8.8	10.9	0.0	21.4*	9.0
O=C(CSc1ccccc1)Nc1ccc2sccc2c1	0.0	0.0	-6.0	-6.9	16.6*	4.9
CC(C)Sc1nsc2nc(=O)c(/C=C3\C=Nc4ccccc43)c(N)n12	41.1	9.5	2.0	-9.8	24.8*	4.8
Nc1nc2ccccc2n1C(=O)c1ccco1	x	x	6.1	-0.3	15.5*	x
COc1ccc(NC(=O)Nc2ccc3c(c2)C(=O)N([C@@H](C)CO)C[C@H](C)[C@H](CN(C)S(=O)(=O)c2ccccc2)O3)cc1	0.3	x	x	x	x	x
Cn1nc(C(=O)N2CCOCC2)c([N+](=O)[O-])c1C(=O)N1CCOCC1	44.1*	-3.9	-0.5	0.3	-1.9	7.0
SMILES	FGF22 binding	ZTA counter	HCV NS3 hel inh	DNA FID counter	GRIN3A LBD mod	EBNA-1 inhibitor
O=C(Nc1ccc2nc(-c3ccc(Br)o3)[nH]c2c1)c1ccco1	x	-8.2	0.1	-6.5	10.0*	2.0
CCCCCCCCCCCCCCCC[n+]1cccc2ccccc21	0.9	28.1	-71.8	14.6	38.9*	-0.5
CS(=O)(=O)c1nsc2nc(=O)c(/C=C3\C=Nc4ccccc43)c(N)n12	-0.1	17.3	7.2	-25.8	38.7*	9.5
CCC(=O)N(C)C[C@@H]1Oc2cc(/C=C/c3ccccc3)ccc2S(=O)(=O)N([C@H](C)CO)C[C@H]1C	-0.3	x	x	x	x	x
COC(=O)C[C@@H]1C[C@@H]2c3cc(NC(=O)Cc4ccncc4)ccc3O[C@@H]2[C@H](CO)O1	0.4	x	x	x	x	x
CCCC#Cc1ccc([C@H]2[C@H](CO)N3CCCCN(Cc4cccnc4)C[C@@H]23)cc1	-0.6	x	x	x	x	x
CCOC(=O)c1sc(NC(=O)c2ccc(C)s2)cc1C	x	-6.9	-8.0	0.9	9.6	-1.9
Cc1oc(C(C)(C)C)cc1-c1cc(NC(=O)c2ccc([N+](=O)[O-])cc2)n[nH]1	0.0	-4.5	-9.9	-0.1	14.6*	-1.7
C[C@@H]1CN([C@H](C)CO)C(=O)c2cccc(NS(=O)(=O)c3cccs3)c2O[C@H]1CN(C)C(=O)Nc1ccc(F)cc1	0.2	x	x	x	x	x
c1ccc2c(Cn3nnc4ccccc43)cccc2c1	x	19.6	-2.7	-16.4	11.0*	1.8
Cc1nnc(SCC2=C(C(=O)O)N3C(=O)C(NC(=O)Cn4ncc(Cl)c4C)C3SC2)s1 (stereo not given)	43.0*	23.6	20.1	-25.0	0.4	2.8
Cc1ccc(N2C(=O)N(CC(=O)Nc3cc(F)ccc3C)C(=O)C2C)cc1 (stereo not given)	-0.6	-8.2	x	x	1.9	-6.7
O=C(NC1CCCC1)C(c1ccc(F)cc1)N(Cc1ccc(F)cc1)C(=O)c1ccn[nH]1 (stereo not given)	x	3.9	-0.6	-25.5	17.3*	7.1
c1ccc(-c2ccc(OCCCNC3CCCC3)cc2)cc1	0.3	7.4	-28.0	41.0*	0.6	6.8
CCOC(=O)N(C)C[C@H]1OCc2ccccc2-c2ccccc2C(=O)N([C@@H](C)CO)C[C@@H]1C	0.2	x	x	x	x	x
CC(=O)C1=C(O)C(=O)N(c2nccs2)C1c1ccccc1F (stereo not given)	0.2	0.1	3.6	1.5	2.0	1.0
O=S(=O)(N[C@H]1CC[C@@H](CCn2cc(-c3cccc(F)c3)nn2)O[C@H]1CO)c1ccc(Cl)cc1	-0.1	x	x	x	x	x
CN1C(=O)c2cc(NC(=O)c3cccc(F)c3)ccc2OC[C@H]2O[C@@H](CC(=O)Nc3ccccc3)CC[C@H]21	0.0	x	x	x	x	x
O=C(Nc1cccc(Cl)c1)Nc1ccc2nccnc2c1	0.2	2.7	-9.0	19.5	35.4*	-2.8
